Measurements gathered from unrelated publications.
Target: Serine/threonine-protein kinase Nek2 (NEK2, Homo sapiens, UniProt P51955)
One construct used (P51955 1-445): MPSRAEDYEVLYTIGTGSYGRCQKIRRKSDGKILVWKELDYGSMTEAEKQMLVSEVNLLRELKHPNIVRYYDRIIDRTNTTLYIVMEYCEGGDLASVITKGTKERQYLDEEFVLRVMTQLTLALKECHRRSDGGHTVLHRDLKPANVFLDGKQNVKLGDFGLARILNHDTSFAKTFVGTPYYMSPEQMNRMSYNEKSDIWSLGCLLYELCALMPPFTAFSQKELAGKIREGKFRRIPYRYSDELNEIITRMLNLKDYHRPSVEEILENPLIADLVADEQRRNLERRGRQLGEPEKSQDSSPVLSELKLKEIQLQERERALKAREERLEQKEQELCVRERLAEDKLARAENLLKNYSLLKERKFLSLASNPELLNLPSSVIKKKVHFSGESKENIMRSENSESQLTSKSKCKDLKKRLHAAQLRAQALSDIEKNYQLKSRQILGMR

| SMILES | test | setting | endpoint | result |
| --- | --- | --- | --- | --- |
| CN(C)CC#Cc1ccc(OCCCc2sc(N3CCc4cccc(C(=O)Nc5nc6ccccc6s5)c4C3)nc2C(=O)O)c(F)c1 | cell-free assay, competition with immobilised ligand | 1 µM | remaining binding | 92% |
| Clc1ccc(Nc2nnc(Cc3ccncc3)c3ccccc23)cc1 | cell-free assay | 0.5 µM | remaining signal | 101% |
| Nc1nc(NC2CCCCC2)sc1C(=O)c1ccccc1 | enzyme activity, inhibitor | 10 µM | remaining activity | 93% |
| Cn1c(=O)n(-c2ccc(C(C)(C)C#N)cc2)c2c3cc(-c4cnc5ccccc5c4)ccc3ncc21 | enzyme activity, inhibitor | 10 µM | remaining activity | 145% |
| COc1cc(Cl)c(C(=O)N[C@@H](CN[C@H]2CC[C@@H](N)CC2)Cc2ccc(C#N)cc2)cc1-c1ccc(CN[C@H](C)c2ccc(C)cc2)o1 | enzyme activity, inhibitor | 1 µM | remaining activity | 114% |
| Cc1c(NC(=O)c2cc(C(N)=O)nc3cc(F)ccc23)c(C(F)(F)F)nn1Cc1ccc(C#N)cc1 | cell-free assay, competition with immobilised ligand | 1 µM | remaining binding | 100% |
| CCN(CC)c1ccc(C2=NNC(=O)CC2C)cc1[N+](=O)[O-] (centres unmarked) | enzyme activity, inhibitor | 10 µM | remaining activity | 91% |
| O=C(NS(=O)(=O)c1ccc(NCC2CCOCC2)c([N+](=O)[O-])c1)c1ccc(N2CCN(Cc3ccc(C(F)(F)F)cc3-c3ccc(Cl)cc3)CC2)cc1Oc1cnc2[nH]ccc2c1 | cell-free assay, competition with immobilised ligand | 1 µM | remaining binding | 100% |
| CNc1cccc2cc(C(=O)Nc3ccc(C(=O)O)cc3)c(=O)[nH]c12 | enzyme activity, inhibitor | 10 µM | inhibition | 3.2% |
| Cc1ccc(NC(=O)c2ccc(C)c(C(F)(F)F)c2)cc1C#Cc1nn(C2CCC(O)CC2)c2ncnc(N)c12 (centres unmarked) | cell-free assay | 10 µM | remaining signal | 117% |
| Cc1cnc(NC2CCOCC2)nc1-n1cnc(C(=O)NC(CN)c2cc(F)cc(Cl)c2)c1 (centres unmarked) | enzyme activity, inhibitor, radiometric | 1 µM | remaining activity | 36% |
| COc1cc2ncnc(Nc3ccc(Oc4ccccc4)c(C)c3C)c2cc1OC | enzyme activity, inhibitor | 1 µM | inhibition | 1% |
| CN1CC(Oc2cnc(C#N)cc2-c2ccn3nc(NC(=O)C4CC4)cc3c2)C1 | enzyme activity, inhibitor | 1 µM | inhibition | 5% |
| CC1(C)NC(=O)c2[nH]c3c(Cl)c(Cl)ccc3c2C1C#N (centres unmarked) | thermal stability, DSF | 10 µM | ΔTm | -0.8 °C |
| CN(C)C1CCN(CC#Cc2nn(C3CCCC3)c3nc(NCc4ccccc4)ncc23)C1 (centres unmarked) | enzyme activity, inhibitor, FRET | 10 µM | inhibition | 15% |
| CNCc1ccc(-c2cc(-c3nc(-c4ccc(S(=O)(=O)C(C)C)cc4)cnc3N)on2)cc1 | enzyme activity, inhibitor | 2 µM | inhibition | 2% |
| Cc1ccc(C(=O)NCc2ccsc2)cc1C#Cc1cn(C(C)C)c2ncnc(N)c12 | enzyme activity, inhibitor | 1 µM | activity vs control | 111% |
| Cn1c2c(Cl)c(Cl)ccc2c2cc(N)[nH]c(=O)c21 | thermal stability, DSF | 10 µM | ΔTm | 1.8 °C |
| Cc1ccc(Nc2nccc(N(C)c3ccc4c(C)n(C)nc4c3)n2)cc1S(N)(=O)=O | enzyme activity, inhibitor | 10 µM | inhibition | 91% |

| SMILES | test | setting | endpoint | result |
| --- | --- | --- | --- | --- |
| N#CC1(c2ccccn2)CCN(Cc2cc(C(=O)N3CCCC3)c(=O)n3ccccc23)CC1 | cell-free assay, competition with immobilised ligand | 1 µM | remaining binding | 95% |
| Nc1nc(Nc2ccccc2)sc1C(=O)c1c(F)cccc1F | enzyme activity, inhibitor | 10 µM | remaining activity | 92% |
| N#CCCc1ccc2c(c1)-c1[nH]c3ccc([N+](=O)[O-])cc3c1CC(=O)N2 | cell-free assay | 0.5 µM | remaining signal | 92.7% |
| Cc1noc([C@H]2C[C@@H](c3ccc(C(F)(F)F)cc3)CN(C(=O)N3CCS(=O)(=O)C3)C2)n1 | cell-free assay, competition with immobilised ligand | 1 µM | remaining binding | 100% |
| O=C1Nc2ccc(Cl)cc2C1=Cc1cc(Cl)c(O)c(Cl)c1 | cell-free assay | 0.5 µM | remaining signal | 86% |
| Cn1c2c(c3ccc(Cl)c(Cl)c31)C(C#N)C1(CCCC1)NC2=O (centres unmarked) | thermal stability, DSF | 10 µM | ΔTm | 0.3 °C |
| CNC(=O)c1cc(Oc2ccc(NC(=O)Nc3ccc(Cl)c(C(F)(F)F)c3)cc2)ccn1 | enzyme activity, inhibitor | 0.3 µM | inhibition | -1% |
| CCC(=N\O)/C(C)=C/c1ccc(F)cc1 | cell-free assay, competition with immobilised ligand | 1 µM | remaining binding | 100% |
| COc1cc(Nc2cnc(C#N)c(O[C@H](C)CN(C)C)n2)ncc1-c1cnn(C)c1 | enzyme activity, inhibitor, radiometric | 10 µM | remaining activity | 64% |
| Cc1cc(NC(=O)c2cccc3cc(-c4cccc5[nH]nc(N)c45)ccc23)ccc1F | enzyme activity, inhibitor | 0.1 µM | activity vs control | 99% |
| Cc1sc(C(=O)NC2COC2)cc1-n1cc(NC(=O)Nc2c(F)cccc2Cl)cn1 | enzyme activity, inhibitor | 10 µM | remaining activity | 88% |
| CN(c1ccnc(CNc2nc(Nc3ccc4c(c3)CC(=O)N4)ncc2C(F)(F)F)n1)S(C)(=O)=O | cell-free assay, competition with immobilised ligand | 1 µM | remaining binding | 83% |
| FC(F)(F)Oc1cccc(-c2cnc3ccc(-c4ccncc4)nn23)c1 | enzyme activity, inhibitor, radiometric | 5 µM | activity vs control | 88% |
| CCN(CC)CCNC(=O)c1c(C)[nH]c(/C=C2\C(=O)Nc3ccc(F)cc32)c1C | enzyme activity, inhibitor | 10 µM | inhibition | 28% |
| Oc1cccc(-c2nc(N3CCOCC3)c3oc4ncccc4c3n2)c1 | enzyme activity, inhibitor | 10 µM | remaining activity | 86% |
| Cn1c2c(Cl)c(Cl)ccc2c2cn[nH]c(=O)c21 | thermal stability, DSF | 10 µM | ΔTm | -0.6 °C |
| CC(=O)Nc1c(C(C)=O)c(=O)n(C)c2nc(-c3ccc(Cl)cc3Cl)c(-c3ccc(Cl)cc3)cc12 | cell-free assay, competition with immobilised ligand | 1 µM | remaining binding | 100% |
| Cn1c2c(c3ccccc31)C(C#N)C(C)(C)NC2=O (centres unmarked) | thermal stability, DSF | 10 µM | ΔTm | -0.1 °C |
| CC(C)(C)c1nc(-c2cccc(NS(=O)(=O)c3c(F)cccc3F)c2F)c(-c2ccnc(N)n2)s1 | enzyme activity, inhibitor, radiometric | 1 µM | remaining activity | 83% |
